Five compounds from ChEMBL document CHEMBL1129790 (J Med Chem, 1996) can be followed below.

In test [1] the target is Glutamate receptor ionotropic, AMPA (Rattus norvegicus, UniProt P19490+P19491+P19492+P19493). Kind of test: Affinity against Ionotropic glutamate receptor AMPA using [3H]AMPA in selective radioligand binding assay. The class given is protein-complex assay. The method, boiled down: (§1)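 Displacement of the ionotropic radioligands ([3H]CGS19755 for NMDA, [3H]AMPA for AMPA, [3H]kainate for kainate sites) in rat forebrain membranes in vitro. Compounds were tested up to 100 μM, with IC50 as the read-out.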

The target of test [2] is Glutamate receptor ionotropic, kainate. Kind of test: Affinity value against Ionotropic glutamate receptor kainate using [3H]-kainic acid in selective radioligand binding assay. The class given is protein-complex assay. Summed up: as §1
Test [3] is described as follows: In vitro ability to displace [3H]glutamate binding to metabotropic glutamate receptors in rat forebrain membranes. The class given is cell membranes, Membrane. Summed up: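 Radioligand displacement of ACPD-sensitive [3H]glutamate binding to metabotropic glutamate receptors in rat forebrain membranes in vitro. IC50 is reported as mean ± error.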
In the next test the target is Glutamate NMDA receptor. Kind of test: Affinity value against N-methyl-D-aspartate (NMDA) receptor using [3H]-CGS- 19755 in glutamate radioligand binding assay. The class given is protein-complex assay. The method, boiled down:
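Displacement of the ionotropic radioligands ([3H]CGS19755 for NMDA, [3H]AMPA for AMPA, [3H]kainate for kainate sites) in rat forebrain membranes in vitro.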

Test [4] is filed under the species Rattus norvegicus. As to the kind of experiment: Inhibition of forskolin-stim cAMP formation in cross-chopped slices of the adult rat cerebral cortex. The class given is functional. For orientation: cAMP levels reflect the balance of adenylyl cyclase and phosphodiesterase activity.
Test [5] is filed under the species Rattus norvegicus. As to the kind of experiment: Stimulation of [3H]IP (tritiated inositol monophosphate) formation in cross-chopped slices of the neonata rat cerebral cortex. The class given is functional.
The species entered for test [6] is Rattus norvegicus. As to the kind of experiment: Augmentation of AMPA-induced excitation after Microelectrophoretic application to intact rat spinal neuron. The class given is functional. Summed up: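 Female Wistar rats (200–230 g) under pentobarbitone Na (60 mg/kg ip initially, supplemented ip as needed) with lumbar laminectomy. A seven-barrel glass microelectrode in spinal gray matter recorded single-neuron firing during timed intermittent AMPA ejection (barrel 10 mM in 200 mM NaCl, pH 7.4). Agonists (barrel 25 mM in 175 mM NaCl, pH 7.4) were ejected in varied order across cells. Response reported as % increase over control, mean ± SEM.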

Another test concerns Mus musculus. Kind of test: Dose dependent blocking of limbic seizures induced by compound 1 by systemically administrating intraperitoneally.

A word on the IC50: it is the concentration that gives 50% inhibition. A high value points to lower potency. For the compound `N[C@]1(C(=O)O)CN[C@H](C(=O)O)C1`, the IC50 (in test [1]; in test [2]; in test [3]; on Glutamate NMDA receptor) was more than 100 µM each time.
`N[C@]1(C(=O)O)CN[C@@H](C(=O)O)C1`: the IC50 in test [1], in test [2] and in test [3] was more than 100 µM in each case.
Regarding `N[C@@]1(C(=O)O)CC[C@@H](C(=O)O)C1`, the half-maximal inhibitory concentration (IC50) in test [1] was more than 100 µM; in test [2], more than 100 µM; in test [3], 10.3 µM; on Glutamate NMDA receptor, more than 100 µM. Besides, the EC50 in the test filed under Rattus norvegicus [4] was 8.17 µM; in the test filed under Rattus norvegicus [5], 27.7 µM. In the test listed under Rattus norvegicus [6], this compound registered an Increase of 95%.
On to `N[C@@]1(C(=O)O)CN[C@@H](C(=O)O)C1`, for which the concentration for half-maximal inhibition (IC50) is more than 100 µM in test [1], more than 100 µM in test [2], 6.49 µM in test [3] and more than 100 µM on Glutamate NMDA receptor. For the same compound, the EC50 in the test filed under Rattus norvegicus [4] is 14.5 µM; in the test with Mus musculus it was 271 mg/kg. Besides, the Increase in the test listed under Rattus norvegicus [6] came to 52%.
For `N[C@@]1(C(=O)O)CN[C@H](C(=O)O)C1`, the IC50 in test [1] is more than 100 µM; in test [2], more than 100 µM; in test [3], more than 100 µM; on Glutamate NMDA receptor, 23.7 µM.
